Experimental data as given in ChEMBL document CHEMBL1141663, “Synthesis and antibacterial activity of bis-[2-hydroxy-3-(1,7,8,9,10-pentamethyl-3,5-dioxo-4-aza-tricyclo[5.2.1.0(2,6)]dec-8-en-4-yloxy)-propyl]-dimethyl-ammonium chloride” (2008).
Converted amounts (≈) assume the structure as drawn. The source made the active and inactive calls. No cut-off for these calls is given here.

Key:
Staphylococcus aureus [1] = assay: Antibacterial activity against methicillin-susceptible Staphylococcus aureus 60/05 isolates after 18 hrs; format: functional
In short: (§1)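 Agar-dilution MIC on Mueller–Hinton II agar per CLSI guidelines. Aqueous test solutions were added to liquid agar to give two dilution series across 6.25–400 µg/mL. Solidified plates were spot-inoculated with 2 µL aliquots to a final inoculum of 10^4 […]. […] Strains were standard S. aureus strains or hospital patient isolates typed MSSA/MRSA.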

Staphylococcus aureus [2] = assay: Antibacterial activity against methicillin-resistant Staphylococcus aureus 79/05 isolates after 18 hrs; format: functional; in short: as §1
Staphylococcus aureus [3] = assay: Antibacterial activity against methicillin-susceptible Staphylococcus aureus 98/06 isolates after 18 hrs; format: functional; in short: as §1
Staphylococcus aureus [4] = assay: Antibacterial activity against methicillin-susceptible Staphylococcus aureus 42/05 isolates after 18 hrs; format: functional; in short: as §1
Staphylococcus aureus [5] = assay: Antibacterial activity against methicillin-resistant Staphylococcus aureus 1/04 isolates after 18 hrs; format: functional; in short: as §1
Staphylococcus aureus [6] = assay: Antibacterial activity against methicillin-resistant Staphylococcus aureus 47/05 isolates after 18 hrs; format: functional; in short: as §1
Staphylococcus aureus [7] = assay: Antibacterial activity against methicillin-susceptible Staphylococcus aureus 7/04 isolates after 18 hrs; format: functional; in short: as §1
Staphylococcus aureus [8] = assay: microbe, parasite or virus in culture; details: ATCC 6538P, read-out: IZ
Staphylococcus aureus [9] = assay: Antibacterial activity against methicillin-resistant Staphylococcus aureus 29/04 isolates after 18 hrs; format: functional; in short: as §1
Staphylococcus aureus [10] = assay: Antibacterial activity against methicillin-resistant Staphylococcus aureus 93/06 isolates after 18 hrs; format: functional; in short: as §1
Staphylococcus aureus [11] = assay: Antibacterial activity against methicillin-resistant Staphylococcus aureus 56/05 isolates after 18 hrs; format: functional; in short: as §1
Staphylococcus aureus [12] = assay: Antibacterial activity against methicillin-susceptible Staphylococcus aureus 40/05 isolates after 18 hrs; format: functional; in short: as §1
Staphylococcus aureus [13] = assay: Antibacterial activity against methicillin-susceptible Staphylococcus aureus 6/04 isolates after 18 hrs; format: functional; in short: as §1
Staphylococcus aureus [14] = assay: Antibacterial activity against methicillin-susceptible Staphylococcus aureus 14/04 isolates after 18 hrs; format: functional; in short: as §1
Staphylococcus aureus [15] = assay: Antibacterial activity against methicillin-susceptible Staphylococcus aureus 3/04 isolates after 18 hrs; format: functional; in short: as §1
Staphylococcus aureus [16] = assay: Antibacterial activity against methicillin-resistant Staphylococcus aureus 53/05 isolates after 18 hrs; format: functional; in short: as §1
Staphylococcus aureus [17] = assay: microbe, parasite or virus in culture; details: ATCC 29213, read-out: IZ
Pseudomonas aeruginosa [18] = assay: microbe, parasite or virus in culture; details: ATCC 15442, read-out: IZ
Staphylococcus aureus [19] = assay: Antibacterial activity against methicillin-susceptible Staphylococcus aureus 72/05 isolates after 18 hrs; format: functional; in short: as §1
Enterococcus hirae [20] = assay: Antibacterial activity against Enterococcus hirae ATCC 10541 at 5 ug/disk after 24 to 48 hrs by disc-diffusion method; format: functional, organism-based
Staphylococcus aureus [21] = assay: Antibacterial activity against methicillin-resistant Staphylococcus aureus 48/05 isolates after 18 hrs; format: functional; in short: as §1
Pseudomonas aeruginosa [22] = assay: microbe, parasite or virus in culture; details: NCTC 6749, read-out: IZ
Candida albicans [23] = assay: Antimicrobial activity against Candida albicans ATCC 10231 at 5 ug/disk after 24 to 48 hrs by disc-diffusion method; format: functional, organism-based
Staphylococcus aureus [24] = assay: Antibacterial activity against methicillin-susceptible Staphylococcus aureus 38/05 isolates after 18 hrs; format: functional; in short: as §1
Staphylococcus aureus [25] = assay: Antibacterial activity against methicillin-susceptible Staphylococcus aureus 69/05 isolates after 18 hrs; format: functional; in short: as §1
Staphylococcus aureus [26] = assay: Antibacterial activity against Staphylococcus aureus ATCC 29213 after 18 hrs; format: functional; details: ATCC 29213, 18 h; in short: as §1
[27] = test system: Bordetella bronchiseptica; assay: microbe, parasite or virus in culture; details: ATCC 4617, read-out: IZ
Staphylococcus aureus [28] = assay: Antibacterial activity against methicillin-susceptible Staphylococcus aureus 49/05 isolates after 18 hrs; format: functional; in short: as §1
Staphylococcus aureus [29] = assay: microbe, parasite or virus in culture; details: ATCC 25923, read-out: IZ
Staphylococcus aureus [30] = assay: Antibacterial activity against methicillin-resistant Staphylococcus aureus 46/05 isolates after 18 hrs; format: functional; in short: as §1
Staphylococcus aureus [31] = assay: Antibacterial activity against methicillin-resistant Staphylococcus aureus 91/06 isolates after 18 hrs; format: functional; in short: as §1
Staphylococcus aureus [32] = assay: Antibacterial activity against methicillin-susceptible Staphylococcus aureus 65/05 isolates after 18 hrs; format: functional; in short: as §1
Staphylococcus aureus [33] = assay: Antibacterial activity against Staphylococcus aureus ATCC 25923 after 18 hrs; format: functional; details: ATCC 25923, 18 h; in short: as §1
Staphylococcus aureus [34] = assay: Antibacterial activity against Staphylococcus aureus ATCC 6538P after 18 hrs; format: functional; in short: as §1
Bacillus subtilis [35] = assay: microbe, parasite or virus in culture; details: ATCC 6633, read-out: IZ
Staphylococcus aureus [36] = assay: Antibacterial activity against methicillin-susceptible Staphylococcus aureus 4/04 isolates after 18 hrs; format: functional; in short: as §1
Staphylococcus aureus [37] = assay: Antibacterial activity against methicillin-resistant Staphylococcus aureus 19/04 isolates after 18 hrs; format: functional; in short: as §1
Staphylococcus aureus [38] = assay: Antibacterial activity against methicillin-resistant Staphylococcus aureus 54/05 isolates after 18 hrs; format: functional; in short: as §1
Staphylococcus aureus [39] = assay: Antibacterial activity against methicillin-resistant Staphylococcus aureus 83/05 isolates after 18 hrs; format: functional; in short: as §1
Staphylococcus aureus [40] = assay: Antibacterial activity against methicillin-susceptible Staphylococcus aureus 2/04 isolates after 18 hrs; format: functional; in short: as §1
Staphylococcus aureus [41] = assay: Antibacterial activity against methicillin-resistant Staphylococcus aureus 92/06 isolates after 18 hrs; format: functional; in short: as §1
Escherichia coli [42] = assay: microbe, parasite or virus in culture; details: ATCC 25922, read-out: IZ
Escherichia coli [43] = assay: microbe, parasite or virus in culture; details: ATCC 10538, read-out: IZ
Staphylococcus aureus [44] = assay: Antibacterial activity against methicillin-resistant Staphylococcus aureus 55/05 isolates after 18 hrs; format: functional; in short: as §1
Staphylococcus aureus [45] = assay: Antibacterial activity against methicillin-susceptible Staphylococcus aureus 102/06 isolates after 18 hrs; format: functional; in short: as §1
Staphylococcus aureus [46] = assay: Antibacterial activity against Staphylococcus aureus NCTC 4163 after 18 hrs; format: functional; details: NCTC 4163, 18 h; in short: as §1
Staphylococcus aureus [47] = assay: Antibacterial activity against methicillin-susceptible Staphylococcus aureus 101/06 isolates after 18 hrs; format: functional; in short: as §1
Staphylococcus aureus [48] = assay: Antibacterial activity against methicillin-susceptible Staphylococcus aureus 28/04 isolates after 18 hrs; format: functional; in short: as §1
Staphylococcus aureus [49] = assay: microbe, parasite or virus in culture; details: NCTC 4163, read-out: IZ
Bacillus subtilis [50] = assay: Antibacterial activity against Bacillus subtilis ATCC 6633 at 10 ug/disk after 24 to 48 hrs by disc-diffusion method; format: functional, organism-based
Staphylococcus aureus [51] = assay: Antibacterial activity against Staphylococcus aureus ATCC 29213 at 10 ug/disk after 24 to 48 hrs by disc-diffusion method; format: functional, organism-based
Pseudomonas aeruginosa [52] = assay: Antibacterial activity against Pseudomonas aeruginosa ATCC […] at 10 ug/disk after 24 to 48 hrs by disc-diffusion method; format: functional, organism-based
Enterococcus hirae [53] = assay: Antibacterial activity against Enterococcus hirae ATCC 10541 at 10 ug/disk after 24 to 48 hrs by disc-diffusion method
Staphylococcus aureus [54] = assay: Antibacterial activity against Staphylococcus aureus ATCC 6538P at 10 ug/disk after 24 to 48 hrs by disc-diffusion method
Staphylococcus aureus [55] = assay: Antibacterial activity against Staphylococcus aureus ATCC 25923 at 10 ug/disk after 24 to 48 hrs by disc-diffusion method
Pseudomonas aeruginosa [56] = assay: Antibacterial activity against Pseudomonas aeruginosa NCTC 6749 at 10 ug/disk after 24 to 48 hrs by disc-diffusion method; format: functional, organism-based
Escherichia coli [57] = assay: Antibacterial activity against Escherichia coli ATCC […] at 10 ug/disk after 24 to 48 hrs by disc-diffusion method; format: functional, organism-based
Escherichia coli [58] = assay: Antibacterial activity against Escherichia coli ATCC […] at 10 ug/disk after 24 to 48 hrs by disc-diffusion method; format: functional, organism-based
Staphylococcus aureus [59] = assay: Antibacterial activity against Staphylococcus aureus NCTC 4163 at 10 ug/disk after 24 to 48 hrs by disc-diffusion method; format: functional, organism-based
Candida albicans [60] = assay: microbe, parasite or virus in culture; details: ATCC 10231, read-out: IZ
[61] = test system: Bordetella bronchiseptica; assay: Antibacterial activity against Bordetella bronchiseptica ATCC 4617 at 10 ug/disk after 24 to 48 hrs by disc-diffusion method; format: functional, organism-based

O=C(O)c1cn(C2CC2)c2cc(N3CCNCC3)c(F)cc2c1=O [CIPROFLOXACIN]
MIC (Staphylococcus aureus [1]): 0.5 µg/mL (≈ 1.51 µM)
MIC (Staphylococcus aureus [2]): 128 µg/mL (≈ 386 µM)
MIC (Staphylococcus aureus [3]): 0.25 µg/mL (≈ 0.754 µM)
MIC (Staphylococcus aureus [4]): 2 µg/mL (≈ 6.04 µM)
MIC (Staphylococcus aureus [5]): 64 µg/mL (≈ 193 µM)
MIC (Staphylococcus aureus [6]): 128 µg/mL (≈ 386 µM)
MIC (Staphylococcus aureus [7]): 2 µg/mL (≈ 6.04 µM)
zone of inhibition at 5 µg/disc (Staphylococcus aureus [8]): 28 mm
MIC (Staphylococcus aureus [9]): 64 µg/mL (≈ 193 µM)
MIC (Staphylococcus aureus [10]): 128 µg/mL (≈ 386 µM)
MIC (Staphylococcus aureus [11]): 32 µg/mL (≈ 96.6 µM)
MIC (Staphylococcus aureus [12]): 0.5 µg/mL (≈ 1.51 µM)
MIC (Staphylococcus aureus [13]): 0.25 µg/mL (≈ 0.754 µM)
MIC (Staphylococcus aureus [14]): 1 µg/mL (≈ 3.02 µM)
MIC (Staphylococcus aureus [15]): 0.25 µg/mL (≈ 0.754 µM)
MIC (Staphylococcus aureus [16]): 128 µg/mL (≈ 386 µM)
zone of inhibition at 5 µg/disc (Staphylococcus aureus [17]): 22 mm
zone of inhibition at 5 µg/disc (Pseudomonas aeruginosa [18]): 26 mm
MIC (Staphylococcus aureus [19]): 0.25 µg/mL (≈ 0.754 µM)
Activity (Enterococcus hirae [20]): inactive
MIC (Staphylococcus aureus [21]): 128 µg/mL (≈ 386 µM)
zone of inhibition at 5 µg/disc (Pseudomonas aeruginosa [22]): 26 mm
Activity (Candida albicans [23]): inactive
MIC (Staphylococcus aureus [24]): 0.25 µg/mL (≈ 0.754 µM)
MIC (Staphylococcus aureus [25]): 2 µg/mL (≈ 6.04 µM)
MIC (Staphylococcus aureus [26]): 0.5 µg/mL (≈ 1.51 µM)
zone of inhibition at 5 µg/disc [27]: 31 mm
MIC (Staphylococcus aureus [28]): 0.25 µg/mL (≈ 0.754 µM)
zone of inhibition at 5 µg/disc (Staphylococcus aureus [29]): 26 mm
MIC (Staphylococcus aureus [30]): 64 µg/mL (≈ 193 µM)
MIC (Staphylococcus aureus [31]): > 128 µg/mL
MIC (Staphylococcus aureus [32]): 0.5 µg/mL (≈ 1.51 µM)
MIC (Staphylococcus aureus [33]): 0.5 µg/mL (≈ 1.51 µM)
MIC (Staphylococcus aureus [34]): 0.5 µg/mL (≈ 1.51 µM)
zone of inhibition at 5 µg/disc (Bacillus subtilis [35]): 40 mm
MIC (Staphylococcus aureus [36]): 0.25 µg/mL (≈ 0.754 µM)
MIC (Staphylococcus aureus [37]): 64 µg/mL (≈ 193 µM)
MIC (Staphylococcus aureus [38]): 128 µg/mL (≈ 386 µM)
MIC (Staphylococcus aureus [39]): 32 µg/mL (≈ 96.6 µM)
MIC (Staphylococcus aureus [40]): > 4 µg/mL
MIC (Staphylococcus aureus [41]): 8 µg/mL (≈ 24.1 µM)
zone of inhibition at 5 µg/disc (Escherichia coli [42]): 35 mm
zone of inhibition at 5 µg/disc (Escherichia coli [43]): 34 mm
MIC (Staphylococcus aureus [44]): 128 µg/mL (≈ 386 µM)
MIC (Staphylococcus aureus [45]): 0.5 µg/mL (≈ 1.51 µM)
MIC (Staphylococcus aureus [46]): 0.5 µg/mL (≈ 1.51 µM)
MIC (Staphylococcus aureus [47]): 0.25 µg/mL (≈ 0.754 µM)
MIC (Staphylococcus aureus [48]): 1 µg/mL (≈ 3.02 µM)
zone of inhibition at 5 µg/disc (Staphylococcus aureus [49]): 26 mm

Clc1ccc(COC(Cn2ccnc2)c2ccc(Cl)cc2Cl)c(Cl)c1 (stereo unspecified) [MICONAZOLE]
Activity (Bacillus subtilis [50]): inactive
Activity (Staphylococcus aureus [51]): inactive
Activity (Pseudomonas aeruginosa [52]): inactive
Activity (Enterococcus hirae [53]): inactive
Activity (Staphylococcus aureus [54]): inactive
Activity (Staphylococcus aureus [55]): inactive
Activity (Pseudomonas aeruginosa [56]): inactive
Activity (Escherichia coli [57]): inactive
Activity (Escherichia coli [58]): inactive
Activity (Staphylococcus aureus [59]): inactive
zone of inhibition at 10 µg/disc (Candida albicans [60]): 20 mm
Activity [61]: inactive
